Common to all, as to assay type: functional
For one experiment, the system named is Aspergillus sp. Nature of the experiment: Compound was tested for inherent antifungal geometric minimum inhibitory concentration (GMMIC) against Aspergillus in serial dilution from 64 to 0.0313 ug/mL. An outline of the steps: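 Broth microdilution in Sabouraud dextrose broth, pH 5.7. Compound dissolved in DMSO or ethanol and serially diluted in medium. Inoculum ~10^4/cc, incubated at 27 °C for 72 h. MIC is the lowest concentration giving complete growth inhibition by visual reading. Geometric mean taken across the Aspergillus isolates.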

A further experiment deals with Candida. Briefly: Compound was tested for inherent antifungal geometric minimum inhibitory concentration (GMMIC) against Candida albicans and Candida tropicalis in serial dilution from 64 to 0.0313 ug/mL. A digest of the protocol: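 Eagle's minimum essential medium, pH 7.0. Compound in DMSO or ethanol, serially diluted in medium, inoculum 5×10^2/cc. Incubated at 37 °C under CO2 for 48 h. MIC is the lowest concentration with complete visible growth inhibition in microtiter wells. Geometric mean over C. albicans and C. tropicalis strains.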

The next experiment deals with Arthrodermataceae. Briefly: Compound was tested for inherent antifungal geometric minimum inhibitory concentration (GMMIC) against Dermatophytes in serial dilution from 64 to 0.0313 ug/mL. A digest of the protocol:
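Sabouraud dextrose broth, pH 5.7, inoculum ~10^4/cc, 27 °C, read visually at 72 h. MIC is the lowest concentration giving complete growth inhibition. Compound in DMSO or ethanol, serially diluted in broth. Geometric mean over T. mentagrophytes D24 and D30, T. rubrum D54 and D61, T. tonsurans D73 and M. canis D18.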

This is an account of results in ChEMBL document CHEMBL1135167, “Synthesis and antifungal activity of the 2,2,5-tetrahydrofuran regioisomers of SCH 51048” (2002).

Structures are written as SMILES.

In the case of `CCC(CC)n1ncn(-c2ccc(N3CCN(c4ccc(OC[C@H]5CO[C@](Cn6cncn6)(c6ccc(F)cc6F)C5)cc4)CC3)cc2)c1=O`, the figures for the GMMIC entry in the experiment on Aspergillus sp., with Candida and in the experiment on Arthrodermataceae were “>=128 ug ml-1”, 0.27 µg/mL and “>=128 ug ml-1”, respectively.
In the case of `CCC(CC)n1ncn(-c2ccc(N3CCN(c4ccc(OC[C@H]5CC[C@](Cn6cncn6)(c6ccc(F)cc6F)O5)cc4)CC3)cc2)c1=O`, the GMMIC was 0.25 µg/mL in the experiment with Aspergillus sp., 0.02 µg/mL in the experiment with Candida and “>=0.35 ug ml-1” in the experiment with Arthrodermataceae.
For the compound `CCC(CC)n1ncn(-c2ccc(N3CCN(c4ccc(OC[C@@H]5CO[C@@](Cn6cncn6)(c6ccc(F)cc6F)C5)cc4)CC3)cc2)c1=O`, the GMMIC in the experiment with Aspergillus sp. was 0.04 µg/mL; in the experiment on Candida it was “<=0.04 ug ml-1”; in the experiment with Arthrodermataceae it was “>=0.06 ug ml-1”.
For `CCC(CC)n1ncn(-c2ccc(N3CCN(c4ccc(OC[C@@H]5CC[C@@](Cn6cncn6)(c6ccc(F)cc6F)O5)cc4)CC3)cc2)c1=O`, the values for the GMMIC result in the experiment with Aspergillus sp., in the experiment with Candida and with Arthrodermataceae were “>=128 ug ml-1”, “<=0.1 ug ml-1” and “>=128 ug ml-1”, respectively.
As to `CCC(C)n1ncn(-c2ccc(N3CCN(c4ccc(OCC5COC(Cn6cncn6)(c6ccc(Cl)cc6Cl)O5)cc4)CC3)cc2)c1=O` (racemic) [ITRACONAZOLE], the GMMIC is 0.3 µg/mL in the experiment on Aspergillus sp., 0.04 µg/mL with Candida and “>=0.89 ug ml-1” in the experiment with Arthrodermataceae.
